# From ChEMBL document CHEMBL1146085, “Nanomolar inhibitors of the peptidyl prolyl cis/trans isomerase Pin1 from combinatorial peptide libraries” (J Med Chem, 2006)
# Where a SMILES comes first, the peptide text is derived from it. [ ]: non-standard residue; d: D form. The star is where a group is joined. dalloThr(PO3H2) = C[C@@H](OP(=O)(O)O)[C@@H](N)C(=O)O; alloThr(PO3H2) = C[C@H](OP(=O)(O)O)[C@H](N)C(=O)O; Biotin = O=C1N[C@H]2[C@H](CS[C@H]2CCCCC(=O)*)N1; Phe(4-tBu) = CC(C)(C)c1ccc(C[C@H](N)C(=O)O)cc1; Bip = N[C@@H](Cc1ccc(-c2ccccc2)cc1)C(=O)O; pT = C[C@@H](OP(=O)(O)O)[C@H](N)C(=O)O; 2Nal = N[C@@H](Cc1ccc2ccccc2c1)C(=O)O; Bta = N[C@@H](Cc1csc2ccccc12)C(=O)O; Tic = O=C(O)[C@@H]1Cc2ccccc2CN1; 2Thi = N[C@@H](Cc1cccs1)C(=O)O; Cha = N[C@@H](CC1CCCCC1)C(=O)O; Tle = CC(C)(C)[C@H](N)C(=O)O; Pip = O=C(O)[C@@H]1CCCCN1; NMeA = CN[C@@H](C)C(=O)O
# Columns and labels:
# [1] = target: T1, Peptidyl-prolyl cis-trans isomerase NIMA-interacting 1 (Homo sapiens, UniProt Q13526); assay: Inhibition of human Pin1 PPIase Activity by protease free PPIase assay
# Procedure, shortened: (§1)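 Protease-free PPIase assay using Abz-Ala-Glu-Pro-Phe-NH-Np as substrate in 35 mM HEPES, pH 7.8, at 10 °C. Ki derived from concentration-dependent measurement of remaining Pin1 activity.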
# HeLa [2] = assay: Stability in HeLa cells after 5 hrs incubation; assay type: ADME, cell-based; details: human
# Procedure, shortened: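 Peptide incubated 5 h in whole HeLa cell lysate without phosphatase or protease inhibitors. Biotin-conjugated species pulled down on streptavidin Sepharose and analysed by mass spectrometry. Separately, 5 µM peptide analysed by capillary electrophoresis in 50 mM sodium phosphate, pH 7.0, detected at 220 nm, against a reference sample in buffer alone.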
# [3] = target: Protein kinase C (PKC) (Homo sapiens) (UniProt O94806+P41743+P17252+P05129+Q05655+P05771+Q05513+Q02156+P24723+Q15139+Q04759); assay: Inhibition of PKC at 500 uM; assay type: protein assay
# [4] = target: Mitogen-activated protein kinase 1 (Homo sapiens) (UniProt P28482); assay: Inhibition of ERK2 at 500 uM
# HeLa [5] = assay: Cell cycle arrest in HeLa cells by accumulation at G2/M phase; assay type: functional, cell-based; details: Homo sapiens
# Procedure, shortened: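 HeLa cells loaded with inhibitor or its nonphosphorylated derivative by electroporation at varying concentrations, then cultured 3 days at 37 °C. DNA content measured by flow cytometry to give cell cycle phase fractions. Intracellular inhibitor level measured after cell lysis and centrifugation by reverse-phase HPLC of the supernatant against a standard curve.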
# [6] = target: Serine/threonine protein phosphatase PP2B-alpha catalytic subunit (Homo sapiens) (UniProt P16298); assay: Inhibition of PP2B at 500 uM
# [7] = target: Peptidyl-prolyl cis-trans isomerase A (Homo sapiens) (UniProt P62937); assay: Inhibition of Cyp18 at 500 uM
# [8] = Inhibition of PP2A at 500 uM
# [9] = target: Peptidyl-prolyl cis-trans isomerase NIMA-interacting 4 (Homo sapiens) (UniProt Q9Y237); assay: Inhibition of Par14 at 500 uM
# [10] = target: Peptidyl-prolyl cis-trans isomerase FKBP1A (Homo sapiens) (UniProt P62942); assay: Inhibition of FKBP12 at 500 uM
# [11] = target: cAMP-dependent protein kinase (PKA) (Homo sapiens) (UniProt P22694+P17612+P22612); assay: Inhibition of PKA at 500 uM; assay type: protein assay
# [12] = Inhibition of PP1 at 500 uM
# [13] = target: T1, Peptidyl-prolyl cis-trans isomerase NIMA-interacting 1; assay: Residual PPIase activity of human GST-Pin1
# [14] = system: Peptidyl-prolyl cis-trans isomerase NIMA-interacting 1 (Homo sapiens), Q13526 [S16E]; assay: Residual PPIase activity of human GST-Pin1 S16E by protease free PPIase assay; procedure, shortened: as §1
# [15] = system: Peptidyl-prolyl cis-trans isomerase NIMA-interacting 1 (Homo sapiens), Q13526 [C113A]; assay: Residual PPIase activity of human GST-Pin1 C113A
# [16] = target: T1, Peptidyl-prolyl cis-trans isomerase NIMA-interacting 1; assay: Residual PPIase activity of human GST-Pin1 69A
# [17] = system: Peptidyl-prolyl cis-trans isomerase NIMA-interacting 1 (Homo sapiens), Q13526 [S154F]; assay: Residual PPIase activity of human GST-Pin1 S154F
# [18] = system: Peptidyl-prolyl cis-trans isomerase NIMA-interacting 1 (Homo sapiens), Q13526 [H59A]; assay: Residual PPIase activity of human GST-Pin1 H59A
# [19] = system: Peptidyl-prolyl cis-trans isomerase NIMA-interacting 1 (Homo sapiens), Q13526 [K63A]; assay: Residual PPIase activity of human GST-Pin1 K63A
# [20] = target: T1, Peptidyl-prolyl cis-trans isomerase NIMA-interacting 1; assay: Residual PPIase activity of human GST-Pin1 R68
# [21] = system: Peptidyl-prolyl cis-trans isomerase NIMA-interacting 1 (Homo sapiens), Q13526 [S67E]; assay: Residual PPIase activity of human GST-Pin1 S67E
# Sequence of Peptidyl-prolyl cis-trans isomerase A (Homo sapiens) (P62937 whole entry, looked up): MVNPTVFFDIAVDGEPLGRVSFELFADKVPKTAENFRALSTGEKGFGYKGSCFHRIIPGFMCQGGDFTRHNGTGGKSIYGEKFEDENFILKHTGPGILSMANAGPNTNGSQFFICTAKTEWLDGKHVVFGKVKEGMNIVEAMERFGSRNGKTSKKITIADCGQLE
# Sequence of Peptidyl-prolyl cis-trans isomerase NIMA-interacting 4 (Homo sapiens) (Q9Y237 whole entry): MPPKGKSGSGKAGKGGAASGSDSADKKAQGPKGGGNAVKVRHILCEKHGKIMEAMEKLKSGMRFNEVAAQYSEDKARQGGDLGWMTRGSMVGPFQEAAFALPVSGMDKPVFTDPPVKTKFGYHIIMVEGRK
# Sequence of Peptidyl-prolyl cis-trans isomerase FKBP1A (Homo sapiens) (P62942 whole entry): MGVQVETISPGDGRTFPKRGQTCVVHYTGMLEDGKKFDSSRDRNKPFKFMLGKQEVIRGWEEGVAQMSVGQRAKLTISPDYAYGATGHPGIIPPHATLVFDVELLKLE
# Sequence of Mitogen-activated protein kinase 1 (Homo sapiens) (P28482 whole entry): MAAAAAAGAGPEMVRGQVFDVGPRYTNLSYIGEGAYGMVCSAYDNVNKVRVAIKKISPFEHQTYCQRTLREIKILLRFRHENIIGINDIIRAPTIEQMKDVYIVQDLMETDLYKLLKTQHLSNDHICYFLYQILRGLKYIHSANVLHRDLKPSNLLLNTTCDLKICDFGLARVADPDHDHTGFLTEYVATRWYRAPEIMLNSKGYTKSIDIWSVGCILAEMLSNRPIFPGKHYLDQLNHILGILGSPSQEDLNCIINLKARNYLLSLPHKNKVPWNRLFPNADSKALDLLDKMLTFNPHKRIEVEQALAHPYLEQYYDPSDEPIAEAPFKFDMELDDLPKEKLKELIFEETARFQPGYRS
smiles,measurement,setting,value
CC(=O)N[C@@H](Cc1csc2ccccc12)C(=O)N[C@H](C(=O)N1CCCC[C@@H]1C(=O)N[C@@H](Cc1ccc2ccccc2c1)C(=O)N[C@@H](CCC(N)=O)C(N)=O)[C@@H](C)OP(=O)(O)O,Ki,[1],0.258 µM
CC(=O)N[C@@H](Cc1ccccc1)C(=O)N[C@H](C(=O)N1CCCC[C@@H]1C(=O)N[C@@H](Cc1ccc2ccccc2c1)C(=O)N[C@@H](CCC(N)=O)C(N)=O)[C@H](C)OP(=O)(O)O,Ki,[1],0.547 µM
CC(=O)N[C@@H](Cc1ccccc1)C(=O)N[C@@H](C(=O)N1CCCC[C@H]1C(=O)N[C@@H](Cc1ccc2ccccc2c1)C(=O)N[C@@H](CCC(N)=O)C(N)=O)[C@H](C)OP(=O)(O)O,Activity,HeLa [2],Stable
CC(=O)N[C@@H](Cc1ccccc1)C(=O)N[C@@H](C(=O)N1CCCC[C@@H]1C(=O)N[C@@H](Cc1ccc2ccccc2c1)C(=O)N[C@@H](CCC(N)=O)C(N)=O)[C@H](C)OP(=O)(O)O,inhibition,[3],< 10%
same,inhibition,[4],< 10%
same,Activity,HeLa [5],Dose-dependent effect
same,inhibition,[6],< 10%
same,inhibition,[7],< 10%
same,inhibition,[8],< 10%
same,inhibition,[9],< 10%
same,inhibition,[10],< 10%
same,inhibition,[11],< 10%
same,inhibition,[12],< 10%
CC(=O)N[C@@H](CCCCNC(=O)CCCC[C@@H]1SC[C@@H]2NC(=O)N[C@@H]21)C(=O)N[C@@H](C)C(=O)N[C@@H](C)C(=O)N[C@@H](Cc1ccccc1)C(=O)N[C@H](C(=O)N(C)[C@@H](C)C(=O)N[C@@H](Cc1csc2ccccc12)C(=O)N[C@@H](CCC(N)=O)C(N)=O)[C@H](C)OP(=O)(O)O (Ac-K(Biotin)AAF[alloThr(PO3H2)][NMeA][Bta]Q-NH2),IC50,[1],20 µM
CC(=O)N[C@@H](CCCCNC(=O)CCCC[C@@H]1SC[C@@H]2NC(=O)N[C@@H]21)C(=O)N[C@@H](C)C(=O)N[C@@H](C)C(=O)N[C@@H](Cc1ccc2ccccc2c1)C(=O)N[C@H](C(=O)N1CCC[C@H]1C(=O)N[C@@H](CC1CCCCC1)C(=O)N[C@@H](CCC(N)=O)C(N)=O)[C@H](C)OP(=O)(O)O (Ac-K(Biotin)AA[2Nal][alloThr(PO3H2)]P[Cha]Q-NH2),IC50,[1],> 50 µM
CC(=O)N[C@@H](CCCCNC(=O)CCCC[C@@H]1SC[C@@H]2NC(=O)N[C@@H]21)C(=O)N[C@@H](C)C(=O)N[C@@H](C)C(=O)N[C@@H](Cc1ccc2ccccc2c1)C(=O)N[C@H](C(=O)N1CCC[C@H]1C(=O)N[C@H](C(=O)N[C@@H](CCC(N)=O)C(N)=O)C(C)(C)C)[C@H](C)OP(=O)(O)O (Ac-K(Biotin)AA[2Nal][alloThr(PO3H2)]P[Tle]Q-NH2),IC50,[1],> 50 µM
CC(=O)N[C@@H](CCCCNC(=O)CCCC[C@@H]1SC[C@@H]2NC(=O)N[C@@H]21)C(=O)N[C@@H](C)C(=O)N[C@@H](C)C(=O)N[C@@H](Cc1cccs1)C(=O)N[C@H](C(=O)N(C)[C@@H](C)C(=O)N[C@@H](Cc1ccc2ccccc2c1)C(=O)N[C@@H](CCC(N)=O)C(N)=O)[C@H](C)OP(=O)(O)O (Ac-K(Biotin)AA[2Thi][alloThr(PO3H2)][NMeA][2Nal]Q-NH2),IC50,[1],15 µM
CC(=O)N[C@@H](CCCCNC(=O)CCCC[C@@H]1SC[C@@H]2NC(=O)N[C@@H]21)C(=O)N[C@@H](C)C(=O)N[C@@H](C)C(=O)N[C@@H](Cc1ccc(-c2ccccc2)cc1)C(=O)N[C@H](C(=O)N1CCC[C@H]1C(=O)N[C@@H](Cc1ccc2ccccc2c1)C(=O)N[C@@H](CCC(N)=O)C(N)=O)[C@H](C)OP(=O)(O)O (Ac-K(Biotin)AA[Bip][alloThr(PO3H2)]P[2Nal]Q-NH2),IC50,[1],18 µM
same,Ki,[1],0.0048 µM
CC(=O)N[C@@H](CCCCNC(=O)CCCC[C@@H]1SC[C@@H]2NC(=O)N[C@@H]21)C(=O)N[C@@H](C)C(=O)N[C@@H](C)C(=O)N[C@@H](Cc1ccc(-c2ccccc2)cc1)C(=O)N[C@H](C(=O)N1CCC[C@H]1C(=O)N[C@@H](Cc1csc2ccccc12)C(=O)N[C@@H](CCC(N)=O)C(N)=O)[C@H](C)OP(=O)(O)O (Ac-K(Biotin)AA[Bip][alloThr(PO3H2)]P[Bta]Q-NH2),IC50,[1],15 µM
CC(=O)N[C@@H](CCCCNC(=O)CCCC[C@@H]1SC[C@@H]2NC(=O)N[C@@H]21)C(=O)N[C@@H](C)C(=O)N[C@@H](C)C(=O)N[C@@H](Cc1csc2ccccc12)C(=O)N[C@H](C(=O)N1CCC[C@H]1C(=O)N[C@@H](Cc1ccc2ccccc2c1)C(=O)N[C@@H](CCC(N)=O)C(N)=O)[C@H](C)OP(=O)(O)O (Ac-K(Biotin)AA[Bta][alloThr(PO3H2)]P[2Nal]Q-NH2),IC50,[1],20 µM
CC(=O)N[C@@H](CCCCNC(=O)CCCC[C@@H]1SC[C@@H]2NC(=O)N[C@@H]21)C(=O)N[C@@H](C)C(=O)N[C@@H](C)C(=O)N[C@@H](Cc1csc2ccccc12)C(=O)N[C@H](C(=O)N1CCCC[C@H]1C(=O)N[C@@H](Cc1ccc2ccccc2c1)C(=O)N[C@@H](CCC(N)=O)C(N)=O)[C@H](C)OP(=O)(O)O (Ac-K(Biotin)AA[Bta][alloThr(PO3H2)][Pip][2Nal]Q-NH2),Activity,[13],100%
same,Activity,[14],100%
same,Activity,[15],6%
same,Activity,[16],0.4%
same,Activity,[17],35%
same,Activity,[18],5.7%
same,IC50,[1],0.21 µM
same,Ki,[1],0.183 µM
same,Activity,[19],0.2%
same,Activity,[20],0.4%
same,Activity,[21],0.3%
CC(=O)N[C@@H](CCCCNC(=O)CCCC[C@@H]1SC[C@@H]2NC(=O)N[C@@H]21)C(=O)N[C@@H](C)C(=O)N[C@@H](C)C(=O)N[C@@H](Cc1csc2ccccc12)C(=O)N[C@@H](C(=O)N1CCCC[C@H]1C(=O)N[C@@H](Cc1ccc2ccccc2c1)C(=O)N[C@@H](CCC(N)=O)C(N)=O)[C@@H](C)OP(=O)(O)O (Ac-K(Biotin)AA[Bta][dalloThr(PO3H2)][Pip][2Nal]Q-NH2),inhibition,[3],< 10%
same,inhibition,[4],< 10%
same,inhibition,[6],< 10%
same,inhibition,[7],< 10%
same,Ki,[1],0.0012 µM
same,inhibition,[8],< 10%
same,inhibition,[9],< 10%
same,inhibition,[10],< 10%
same,inhibition,[11],< 10%
same,inhibition,[12],< 10%
CC(=O)N[C@@H](CCCCNC(=O)CCCC[C@@H]1SC[C@@H]2NC(=O)N[C@@H]21)C(=O)N[C@@H](C)C(=O)N[C@@H](C)C(=O)N[C@@H](Cc1csc2ccccc12)C(=O)N[C@H](C(=O)N1CCC[C@H]1C(=O)N[C@@H](CC1CCCCC1)C(=O)N[C@@H](CCC(N)=O)C(N)=O)[C@@H](C)OP(=O)(O)O (Ac-K(Biotin)AA[Bta][pT]P[Cha]Q-NH2),IC50,[1],> 50 µM
CC(=O)N[C@@H](CCCCNC(=O)CCCC[C@@H]1SC[C@@H]2NC(=O)N[C@@H]21)C(=O)N[C@@H](C)C(=O)N[C@@H](C)C(=O)N[C@@H](CC1CCCCC1)C(=O)N[C@H](C(=O)N(C)[C@@H](C)C(=O)N[C@@H](Cc1ccc2ccccc2c1)C(=O)N[C@@H](CCC(N)=O)C(N)=O)[C@H](C)OP(=O)(O)O (Ac-K(Biotin)AA[Cha][alloThr(PO3H2)][NMeA][2Nal]Q-NH2),IC50,[1],7 µM
CC(=O)N[C@@H](CCCCNC(=O)CCCC[C@@H]1SC[C@@H]2NC(=O)N[C@@H]21)C(=O)N[C@@H](C)C(=O)N[C@@H](C)C(=O)N[C@@H](CC1CCCCC1)C(=O)N[C@H](C(=O)N1Cc2ccccc2C[C@H]1C(=O)N[C@@H](Cc1ccc2ccccc2c1)C(=O)N[C@@H](CCC(N)=O)C(N)=O)[C@H](C)OP(=O)(O)O (Ac-K(Biotin)AA[Cha][alloThr(PO3H2)][Tic][2Nal]Q-NH2),IC50,[1],25 µM
CC(=O)N[C@@H](CCCCNC(=O)CCCC[C@@H]1SC[C@@H]2NC(=O)N[C@@H]21)C(=O)N[C@@H](C)C(=O)N[C@@H](C)C(=O)N[C@@H](Cc1ccc(C(C)(C)C)cc1)C(=O)N[C@H](C(=O)N1Cc2ccccc2C[C@H]1C(=O)N[C@@H](Cc1csc2ccccc12)C(=O)N[C@@H](CCC(N)=O)C(N)=O)[C@H](C)OP(=O)(O)O (Ac-K(Biotin)AA[Phe(4-tBu)][alloThr(PO3H2)][Tic][Bta]Q-NH2),IC50,[1],8 µM
